In ChEMBL document CHEMBL1148671, “Synthesis and antibacterial activity of C12 des-methyl ketolides” (2006):
In brackets after ≈: the same amount, converted by molar mass.

Key:
Type in all cases: functional
[1] = system: Haemophilus influenzae; experiment: Antibacterial activity against Haemophilus influenzae 49247 by broth microdilution method
Procedure, shortened: (§1)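 In vitro activity was read as the minimum inhibitory concentration (MIC) by broth microdilution and reported in μg/mL. The S. pneumoniae panel included erythromycin-resistant strains carrying mef or erm genes. Telithromycin and clarithromycin were run as comparators in every assay.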

[2] = system: Streptococcus pneumoniae; experiment: Antibacterial activity against erythromycin-resistant Streptococcus pneumoniae mef 5654 by broth microdilution method
[3] = system: Staphylococcus epidermidis; experiment: Antibacterial activity against Staphylococcus epidermidis f50654 by broth microdilution method; procedure, shortened: as §1
[4] = system: Staphylococcus aureus; experiment: Antibacterial activity against Staphylococcus aureus 33591 by broth microdilution method; procedure, shortened: as §1
[5] = system: Streptococcus pneumoniae; experiment: Antibacterial activity against erythromycin-resistant Streptococcus pneumoniae erm 6849 by broth microdilution method
[6] = system: Streptococcus pneumoniae; experiment: Antibacterial activity against Streptococcus pneumoniae 49619 by broth microdilution method; procedure, shortened: as §1
[7] = system: Streptococcus pyogenes; experiment: Antibacterial activity against Streptococcus pyogenes 8668 by broth microdilution method; procedure, shortened: as §1
[8] = system: Streptococcus pneumoniae; experiment: Antibacterial activity against Streptococcus pneumoniae 297-749 by broth microdilution method; procedure, shortened: as §1
[9] = system: Staphylococcus epidermidis; experiment: Antibacterial activity against Staphylococcus epidermidis 14990 by broth microdilution method; procedure, shortened: as §1
[10] = system: Enterococcus faecalis; experiment: Antibacterial activity against Enterococcus faecalis 29212 by broth microdilution method; procedure, shortened: as §1
[11] = system: Enterococcus faecalis; experiment: Antibacterial activity against Enterococcus faecalis bc11148-2 by broth microdilution method; procedure, shortened: as §1
[12] = system: Staphylococcus aureus; experiment: Antibacterial activity against Staphylococcus aureus 29213 by broth microdilution method; conditions: ATCC29213; procedure, shortened: as §1
[13] = system: Streptococcus pneumoniae; experiment: Antibacterial activity against Streptococcus pneumoniae 280-962 by broth microdilution method; procedure, shortened: as §1
[14] = system: Streptococcus pneumoniae; experiment: Antibacterial activity against erythromycin-resistant Streptococcus pneumoniae mef S 3427 by broth microdilution method
[15] = system: Haemophilus influenzae; experiment: Antibacterial activity against Haemophilus influenzae 2762 by broth microdilution method; procedure, shortened: as §1

Structure (SMILES)	MIC [1]	MIC [2]	MIC [3]	MIC [4]	MIC [5]	MIC [6]	MIC [7]	MIC [8]	MIC [9]	MIC [10]	MIC [11]	MIC [12]	MIC [13]	MIC [14]	MIC [15]
CC[C@H]1OC(=O)[C@H](C)C(=O)[C@H](C)[C@@H](O[C@@H]2O[C@H](C)C[C@H](N(C)C)[C@H]2O)[C@](C)(OC)C[C@@H](C)C(=O)[C@H](C)[C@@H]2[C@@H]1OC(=O)N2CCCCc1ccnc2ccccc12	1.56 µg/mL (≈ 1.99 µM)	0.1 µg/mL (≈ 0.128 µM)	0.1 µg/mL (≈ 0.128 µM)	> 50 µg/mL	6.25 µg/mL (≈ 7.99 µM)	≤ 0.05 µg/mL	≤ 0.05 µg/mL	≤ 0.05 µg/mL	0.1 µg/mL (≈ 0.128 µM)	≤ 0.05 µg/mL	> 50 µg/mL	0.1 µg/mL (≈ 0.128 µM)	≤ 0.05 µg/mL	–	–
CC[C@H]1OC(=O)[C@H](C)C(=O)[C@H](C)[C@@H](O[C@@H]2O[C@H](C)C[C@H](N(C)C)[C@H]2O)[C@](C)(OC)C[C@@H](C)C(=O)[C@H](C)[C@@H]2[C@@H]1OC(=O)N2CCCCn1cnc(-c2ccc(OC)nc2)c1	6.25 µg/mL (≈ 7.55 µM)	0.78 µg/mL (≈ 0.942 µM)	0.2 µg/mL (≈ 0.242 µM)	> 50 µg/mL	50 µg/mL (≈ 60.4 µM)	≤ 0.05 µg/mL	≤ 0.05 µg/mL	≤ 0.05 µg/mL	0.1 µg/mL (≈ 0.121 µM)	≤ 0.05 µg/mL	6.25 µg/mL (≈ 7.55 µM)	0.2 µg/mL (≈ 0.242 µM)	≤ 0.05 µg/mL	0.1 µg/mL (≈ 0.121 µM)	1.56 µg/mL (≈ 1.88 µM)
CC[C@H]1OC(=O)[C@H](C)C(=O)[C@H](C)[C@@H](O[C@@H]2O[C@H](C)C[C@H](N(C)C)[C@H]2O)[C@](C)(OC)C[C@@H](C)C(=O)[C@H](C)[C@@H]2[C@@H]1OC(=O)N2CCCCn1cnc(-c2cccnc2)c1	6.25 µg/mL (≈ 7.83 µM)	1.56 µg/mL (≈ 1.95 µM)	0.2 µg/mL (≈ 0.251 µM)	> 50 µg/mL	0.2 µg/mL (≈ 0.251 µM)	≤ 0.05 µg/mL	≤ 0.05 µg/mL	≤ 0.05 µg/mL	0.78 µg/mL (≈ 0.977 µM)	0.1 µg/mL (≈ 0.125 µM)	> 50 µg/mL	0.2 µg/mL (≈ 0.251 µM)	≤ 0.05 µg/mL	0.2 µg/mL (≈ 0.251 µM)	0.78 µg/mL (≈ 0.977 µM)
CC[C@H]1OC(=O)[C@H](C)C(=O)[C@H](C)[C@@H](O[C@@H]2O[C@H](C)C[C@H](N(C)C)[C@H]2O)[C@](C)(OC)C[C@@H](C)C(=O)[C@H](C)[C@H]2N(CCCCn3cnc(-c4cccnc4)c3)C(=O)O[C@]12C [TELITHROMYCIN]	–	0.4 µg/mL (≈ 0.493 µM)	–	–	–	–	–	–	–	–	–	–	–	–	–
CC[C@H]1OC(=O)[C@H](C)C(=O)[C@H](C)[C@@H](O[C@@H]2O[C@H](C)C[C@H](N(C)C)[C@H]2O)[C@](C)(OC)C[C@@H](C)C(=O)[C@H](C)[C@@H]2[C@@H]1OC(=O)N2CCCCc1ncc(-c2cccc(N)c2)s1	6.25 µg/mL (≈ 7.54 µM)	0.78 µg/mL (≈ 0.941 µM)	0.2 µg/mL (≈ 0.241 µM)	> 50 µg/mL	50 µg/mL (≈ 60.3 µM)	≤ 0.05 µg/mL	≤ 0.05 µg/mL	≤ 0.05 µg/mL	0.4 µg/mL (≈ 0.482 µM)	0.2 µg/mL (≈ 0.241 µM)	3.13 µg/mL (≈ 3.78 µM)	0.4 µg/mL (≈ 0.482 µM)	≤ 0.05 µg/mL	–	1.56 µg/mL (≈ 1.88 µM)
CC[C@H]1OC(=O)[C@H](C)C(=O)[C@H](C)[C@@H](O[C@@H]2O[C@H](C)C[C@H](N(C)C)[C@H]2O)[C@](C)(OC)C[C@@H](C)C(=O)[C@H](C)[C@@H]2[C@@H]1OC(=O)N2CCCCn1cnc(-c2ccccc2)c1	3.13 µg/mL (≈ 3.93 µM)	0.2 µg/mL (≈ 0.251 µM)	0.2 µg/mL (≈ 0.251 µM)	> 50 µg/mL	0.78 µg/mL (≈ 0.979 µM)	≤ 0.05 µg/mL	≤ 0.05 µg/mL	≤ 0.05 µg/mL	0.1 µg/mL (≈ 0.125 µM)	0.1 µg/mL (≈ 0.125 µM)	> 50 µg/mL	0.2 µg/mL (≈ 0.251 µM)	≤ 0.05 µg/mL	–	–
